Measured values taken from ChEMBL document CHEMBL1770105, “Discovery and evaluation of pyrazolo[1,5-a]pyrimidines as neuropeptide Y1 receptor antagonists” (Bioorg Med Chem Lett, 2011).
Calls of active or inactive are those of the source. The rule behind the calls is not given here.

What was measured:
[1] = biological target: T1, Neuropeptide Y receptor type 1 (Homo sapiens, UniProt P25929); assay: Displacement of [125I]-PYY from human recombinant NPY Y1 receptor overexpressed in membrane of Sf9 cells
T1 sequence (P25929 whole entry): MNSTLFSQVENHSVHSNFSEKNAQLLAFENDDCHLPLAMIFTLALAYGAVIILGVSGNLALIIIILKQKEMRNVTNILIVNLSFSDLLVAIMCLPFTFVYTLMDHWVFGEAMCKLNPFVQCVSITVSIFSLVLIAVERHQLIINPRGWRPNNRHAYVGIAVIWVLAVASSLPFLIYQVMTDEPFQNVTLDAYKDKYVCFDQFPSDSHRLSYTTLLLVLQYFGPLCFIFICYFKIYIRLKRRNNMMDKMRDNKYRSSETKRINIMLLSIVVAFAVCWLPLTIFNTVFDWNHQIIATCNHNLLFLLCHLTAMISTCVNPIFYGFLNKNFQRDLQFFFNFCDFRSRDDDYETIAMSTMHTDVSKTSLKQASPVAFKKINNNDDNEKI
In short: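 Human Y1 receptor: 125I-PYY displacement on Sf9 membranes overexpressing recombinant hY1R. Ki values are single determinations run in triplicate.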

[2] = biological target: T1, Neuropeptide Y receptor type 1; assay: Antagonist activity at NPY Y1 receptor in human SK-N-MC cells assessed as inhibition of NPY-induced calcium mobilization by FLIPR assay; format: functional, cell-based
In short: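 SK-N-MC neuroblastoma cells plated at 25,000/well 4 days ahead, loaded with Fluo-3 for 1 h in 5% CO2, washed and resuspended in assay buffer (5 mM KCl, 115 mM NaCl, 0.96 mM NaH2PO4, 1 mM MgSO4, 2 mM CaCl2, 5 mM D-glucose) containing test compound.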

[3] = Plasma clearance in Sprague-Dawley rat at 1 mg/kg, iv and 3 mg/kg, po; format: ADME, organism-based
In short: (§1)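 Overnight-fasted, jugular-vein-cannulated SD rats (water ad libitum) dosed by oral gavage (3 mg/kg in 0.5% methyl cellulose, 2 mL/kg, n = 2) or iv via the jugular vein (1.0 mg/kg in 50% PEG, 1 mL/kg, n = 2).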

[4] = Fraction unbound in Sprague-Dawley rat plasma at 1 mg/kg, iv and 3 mg/kg, po; format: ADME, organism-based
Rattus norvegicus [5] = assay: Unbound plasma clearance in Sprague-Dawley rat 1 mg/kg, iv and 3 mg/kg, po; format: ADME, organism-based; conditions: in vivo
Rattus norvegicus [6] = assay: Antihypertensive activity in Sprague-Dawley rat assessed as inhibition of NPY-induced increase in arterial pressure at 3 mg/kg, iv; format: functional; conditions: Artery
In short: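 Overnight-fasted SD rats anesthetized with inactin (100 mg/kg ip), tracheal and femoral arterial/venous cannulae, on a heated pad. Arterial pressure and heart rate recorded every 5 s. NPY given as iv bolus every 15 min. After the third NPY bolus, compound given iv at 3 mg/kg in saline (1 mL/kg), followed by three further NPY injections.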

[7] = Half life in Sprague-Dawley rat at 1 mg/kg, iv and 3 mg/kg, po; format: ADME, organism-based; conditions: in vivo; in short: as §1
[8] = Oral bioavailability in Sprague-Dawley rat at 3 mg/kg; format: ADME, organism-based; conditions: in vivo; in short: as §1
[9] = Ratio of fraction unbound drug level in brain to plasma in Sprague-Dawley rat; format: ADME, cell-free
In short: (§2)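 Brain-to-plasma ratios calculated from unbound fractions. Unbound fraction in brain homogenate and whole plasma of rats or mice measured by equilibrium dialysis.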

[10] = Ratio of fraction unbound drug level in brain to plasma in FVB mouse; format: ADME, cell-free; in short: as §2
[11] = Ratio of fraction unbound drug level in brain to plasma in Mdr1a/1b knockout mouse to FVB mouse at 5 mg.kg, sc after 0.5 hrs; format: ADME, organism-based
In short: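 Brain and plasma levels measured in Mdr1a/1b knockout and wild-type FVB mice 0.5 h after a 5 mg/kg sc dose. Brain/plasma ratios calculated from unbound fractions, measured by equilibrium dialysis of brain homogenate and plasma. Result expressed as knockout B/P over FVB B/P.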

Rattus norvegicus [12] = assay: Antiobesity activity in Sprague-Dawley rat assessed as reduction of NPY-induced food intake at 120 ug, icv after 4 hrs; format: functional, organism-based
In short: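 SD rats with icv cannulae, fed powdered chow ad libitum. Between 10 and 11 am in the light cycle, compound or propylene glycol vehicle co-infused icv with NPY in sterile water over 1 min. Food intake measured over the next 4 h. Crossover design, two treatments 2 days apart.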

Rattus norvegicus [13] = assay: Antiobesity activity in overnight fasted Sprague-Dawley rat assessed as decrease in food intake at 40 mg/kg, po followed by food re-feeding after 2 hrs post compound dose measured upto 2 hrs post re-feeding relative to control; format: functional; design: scale not given: the % may be the effect or the level left
In short: (§3)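 SD rats housed singly with powdered chow and water, fasted overnight, then dosed po at 40 mg/kg or vehicle (0.5% methyl cellulose in water). Pre-weighed food returned 2 or 4 h post-dose. Intake recorded 2 and 4 h after food was restored, relative to vehicle controls.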

Rattus norvegicus [14] = assay: Antiobesity activity in overnight fasted Sprague-Dawley rat assessed as decrease in food intake at 40 mg/kg, po followed by food re-feeding after 4 hrs post compound dose measured up to 2 to 4 hrs post re-feeding; format: functional, organism-based; design: dose 40 mg/kg; in short: as §3
Rattus norvegicus [15] = assay: Neurotoxicity in Sprague-Dawley rat assessed as change in locomotor activity at 40 mg/kg, po; format: toxicity, organism-based; design: dose 40 mg/kg, route oral; conditions: in vivo
Rattus norvegicus [16] = assay: Antiobesity activity in Wistar rat assessed as decrease in nocturnal food intake at 40 mg/kg, po measured every 10 mins for 18 hrs post-dose; format: functional, organism-based; design: dose 40 mg/kg
In short: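 Wistar rats acclimated to a continuous food-intake monitoring system. Dosed po at 40 mg/kg or vehicle 30 min before the dark cycle. Intake logged every 10 min for 18 h post-dose. Compared with time-matched vehicle by two-tailed unpaired t-test.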

Rattus norvegicus [17] = assay: Neurotoxicity in Wistar rat assessed as change in locomotor activity at 40 mg/kg, po; format: toxicity, organism-based; design: dose 40 mg/kg, route oral; conditions: in vivo
Plasma = assay: Unbound plasma concentration in Sprague-Dawley rat at 40 mg/kg, po after 2 hrs; format: ADME, organism-based; design: dose 40 mg/kg, route oral; conditions: in vivo
[18] = biological target: T2, Neuropeptide Y receptor type 2 (Homo sapiens, UniProt P49146); assay: Binding affinity to human NPY Y2 receptor
T2 sequence (P49146 whole entry): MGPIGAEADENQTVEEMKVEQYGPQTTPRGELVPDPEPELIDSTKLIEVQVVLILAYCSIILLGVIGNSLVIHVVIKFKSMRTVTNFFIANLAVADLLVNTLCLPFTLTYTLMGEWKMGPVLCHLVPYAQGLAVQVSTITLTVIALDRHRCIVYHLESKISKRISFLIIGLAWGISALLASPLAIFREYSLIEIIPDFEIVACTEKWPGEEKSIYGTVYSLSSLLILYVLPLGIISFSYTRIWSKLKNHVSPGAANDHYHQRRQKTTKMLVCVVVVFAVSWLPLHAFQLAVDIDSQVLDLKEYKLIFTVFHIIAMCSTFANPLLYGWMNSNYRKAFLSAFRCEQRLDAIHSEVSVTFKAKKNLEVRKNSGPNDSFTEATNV

[19] = biological target: T3, Neuropeptide Y receptor type 5 (Homo sapiens, UniProt Q15761); assay: Binding affinity to human NPY Y5 receptor
T3 sequence (Q15761 whole entry): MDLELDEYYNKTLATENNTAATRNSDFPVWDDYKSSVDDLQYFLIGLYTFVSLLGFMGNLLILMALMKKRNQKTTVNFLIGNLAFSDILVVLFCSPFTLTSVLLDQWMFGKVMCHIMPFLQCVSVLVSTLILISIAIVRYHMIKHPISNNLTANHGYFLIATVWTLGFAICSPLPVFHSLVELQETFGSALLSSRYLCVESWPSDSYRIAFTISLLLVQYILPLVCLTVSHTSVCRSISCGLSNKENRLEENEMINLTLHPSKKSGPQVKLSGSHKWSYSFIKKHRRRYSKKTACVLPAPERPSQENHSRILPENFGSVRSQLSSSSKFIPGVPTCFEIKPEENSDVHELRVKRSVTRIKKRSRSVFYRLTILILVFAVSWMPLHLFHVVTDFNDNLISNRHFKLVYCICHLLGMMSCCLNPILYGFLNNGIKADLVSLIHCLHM

[20] = biological target: T4, Corticotropin-releasing factor receptor 1 (Homo sapiens) (UniProt P34998); assay: Binding affinity to CRHR at 10 uM
T4 sequence (whole entry): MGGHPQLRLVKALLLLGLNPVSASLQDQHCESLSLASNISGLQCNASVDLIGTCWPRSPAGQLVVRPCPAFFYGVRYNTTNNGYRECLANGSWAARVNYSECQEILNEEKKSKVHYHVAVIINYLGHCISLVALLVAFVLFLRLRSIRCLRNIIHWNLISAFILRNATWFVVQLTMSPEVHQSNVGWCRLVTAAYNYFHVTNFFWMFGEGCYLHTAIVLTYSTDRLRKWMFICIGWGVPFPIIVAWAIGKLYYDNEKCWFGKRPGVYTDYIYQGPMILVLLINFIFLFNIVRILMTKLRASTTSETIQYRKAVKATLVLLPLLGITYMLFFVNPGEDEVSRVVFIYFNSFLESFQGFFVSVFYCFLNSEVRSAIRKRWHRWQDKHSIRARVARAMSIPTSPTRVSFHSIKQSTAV

Rattus norvegicus [21] = assay: Antiobesity activity in overnight fasted Sprague-Dawley rat assessed as decrease in food intake at 40 mg/kg, po followed by food re-feeding after 2 hrs post compound dose measured up to 4 hrs post re-feeding relative to control; format: functional; design: scale not given: the % may be the effect or the level left; in short: as §3
[22] = Drug level in Sprague-Dawley rat cerebral spinal fluid at 40 mg/kg, po after 2 hrs; format: ADME, organism-based; design: dose 40 mg/kg, route oral; conditions: cerebrospinal fluid, read-out: Drug uptake
In short: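 Rats dosed 40 mg/kg po were anesthetized with metofane at 2 h post-dose (n = 2). CSF drawn from the cisterna magna with a 26-gauge needle.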

[23] = Drug level in Sprague-Dawley rat brain interstitial fluid at 40 mg/kg, po after 2 hrs; format: ADME, organism-based; design: dose 40 mg/kg, route oral; conditions: read-out: Drug uptake
In short: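 Rats dosed 40 mg/kg po. Interstitial fluid collected at 2 h from the paraventricular nucleus with microdialysis probes.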

[24] = biological target: T5, Neuropeptide Y receptor type 1 (Rattus norvegicus, UniProt P21555); assay: Displacement of [125I]PYY from rat recombinant NPY Y1 receptor overexpressed in membrane of Sf9 cells
T5 sequence (P21555 whole entry): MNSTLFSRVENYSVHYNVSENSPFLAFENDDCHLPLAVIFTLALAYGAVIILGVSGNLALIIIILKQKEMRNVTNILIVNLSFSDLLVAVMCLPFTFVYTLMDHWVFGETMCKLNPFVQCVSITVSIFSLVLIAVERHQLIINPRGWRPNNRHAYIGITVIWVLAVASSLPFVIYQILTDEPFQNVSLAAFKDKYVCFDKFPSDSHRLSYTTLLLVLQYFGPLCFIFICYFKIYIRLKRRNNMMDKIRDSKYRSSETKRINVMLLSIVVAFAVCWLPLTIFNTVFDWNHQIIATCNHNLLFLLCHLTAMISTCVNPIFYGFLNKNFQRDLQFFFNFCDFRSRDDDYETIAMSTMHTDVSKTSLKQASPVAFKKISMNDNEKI

Structure (SMILES) | Ki [1] [nM] | IC50 [2] [nM] | clearance [3] [mL/min/kg] | fraction unbound [4] | CL (Rattus norvegicus [5]) [mL/min/kg] | inhibition in vivo at 3 mg/kg (Rattus norvegicus [6]) [%] | Knockout-to-FVB ratio of unbound brain/plasma ratio [11] | also measured
Cc1cc(NCCNC2CCOCC2)n2nc(C)c(-c3c(Cl)cccc3Cl)c2n1 | 7 | – | – | – | – | – | – | –
COc1cc(Cl)c(-c2c(C)nn3c(NCCNC4CCOCC4)cc(C)nc23)c(Cl)c1 | 1 | 7 | 45 | 0.059 | 763 | 92 | 9 | half-life [7]: 1.2 h; bioavailability [8]: 13%; BPR [9]: 0.13; BPR [10]: 0.1; Activity (Rattus norvegicus [12]): Active; Activity (Rattus norvegicus [13]): 12%; Activity (Rattus norvegicus [14]): inactive; Activity (Rattus norvegicus [15]): Non-toxic; Activity (Rattus norvegicus [16]): Active; Activity (Rattus norvegicus [17]): Non-toxic; Cp (Plasma): 95 nM; IC50 [18]: > 10000 nM; IC50 [19]: > 10000 nM; inhibition [20]: < 50%; Activity (Rattus norvegicus [21]): 12%; concentration at 2 h [22]: 26 nM; concentration at 2 h [23]: 17 nM; Ki [24]: 3.5 nM
COc1cc(Cl)c(-c2c(C)nn3c(NCCNCC(F)F)cc(C)nc23)c(Cl)c1 | 383 | – | – | – | – | – | 2 | –
COc1cc(Cl)c(-c2c(C)nn3c(NCC(C)NC4CCOCC4)cc(C)nc23)c(Cl)c1 (racemic) | 5 | – | – | – | – | – | 10 | –
COc1cc(Cl)c(-c2c(C)nn3c(NCC(C)(C)NC4CCOCC4)cc(C)nc23)c(Cl)c1 | 141 | – | – | – | – | – | 4 | –
CCCOc1cc(Cl)c(-c2c(C)nn3c(NCCNC4CCOCC4)cc(C)nc23)c(Cl)c1 | 8 | 207 | 25 | 0.011 | 2273 | 0 | – | –
CCOc1cc(Cl)c(-c2c(C)nn3c(NCCNC4CCOCC4)cc(C)nc23)c(Cl)c1 | 3 | 15 | 28 | 0.029 | 996 | 47 | – | –
